Ab BasE inh: blocks the Acinetobacter baumannii siderophore enzyme BasE; purified BasE, fluorescence polarization binding displacement; inhibition, % (no concentration beside the values); 0.1% of 84,000 active; AID 485350; in the data active = inhibition above about 25%, passing the limit was not always enough;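 also: 0% = negative plate control signal and 100% = positive plate control signal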
LANA-nucl inh: LANA-nucleosome interaction inhibition | 0.3% of 51,000 active | z-score (concentration not given with the values) | FITC-LANA1-23 / chicken nucleosome fluorescence polarization; hits give low values;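 active = both repeat wells score below -2 in polarization z-score versus plate sample wells, excluding overly bright wells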
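Assay system: purified chicken nucleosomes with FITC-labelled LANA N-terminal peptide (1-23) / Probe or stimulus: 50 nM FITC-LANA1-23 probe / Compound dosing: pin-transferred compound, 100 nL / Times: compound with peptide–nucleosome mix 10–45 min at room temperature / Technique: fluorescence polarization, 480 nm excitation, 535 nm parallel and perpendicular emission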
An asterisk follows results filed as active; x = no result given; ! = not active in a repeat. The full list was thinned out, with hits kept by preference.

SMILES	Ab BasE inh	LANA-nucl inh
COc1ccccc1/C=C/C1=NC(=C\c2ccc3c(c2)OCO3)/C(=O)O1	7.9	x
COc1cccc(=O)c2c(C)oc(C)c12	12.3	-4.36*
CC(C)c1c(Br)c(=O)oc2c3c4c(cc12)CCCN4CCC3	21.0	x
COc1cccc2c1C(=O)c1c(O)c3c(c(O)c1C2=O)C[C@@](O)(C(=O)CO)C[C@@H]3OC1C[C@H](N)[C@H](O)[C@H](C)O1 (some centres undefined)	x	-7.53*
O=C(COc1ncnc2ccccc12)N1N=C2/C(=C/c3ccco3)CCCC2C1c1ccco1 (centres undefined)	0.3	x
N#CC1=C(N)OC2=C(C(=O)CCC2)C12C(=O)Nc1ccc(F)cc12 (centres undefined)	0.8	-0.354
COc1ccc(NC(=O)C2CC(=O)N(Cc3ccc(F)cc3)C2)cc1 (centres undefined)	x	-1.77
O=c1ccc(-c2ccccc2)nn1Cc1ccncc1	76.6*	-1.27
O=C(Cc1ccc(F)cc1)Nc1cc(=O)[nH]c(=O)[nH]1	1.0	-2.17*
O=C(c1ccc2c(c1)OCO2)N1CCN(C2c3ccccc3-c3ccccc32)CC1	3.0	-2.33*
Cc1ccc(S(N)(=O)=O)cc1C(=O)NC1CCCCC1	4.4	-0.136
COc1cccc(NC(=O)Cn2ncc3c2-c2ccccc2OC3)c1	-0.9	-2.31*
O=C(O)c1cccn2nnnc12	0.4	-2.27*
S=c1[nH]nc(CCCOc2ccc(Cl)cc2Cl)o1	3.0	1.07
Cc1sc2ncnc(NCc3ccccn3)c2c1C	1.1	x
O=C(O)CCc1ccc(-c2ccc(F)cc2)n1CC1CCCO1 (centres undefined)	-2.3	2.7
O=C(c1ccc(O)cc1)c1ccc(O)cc1O	31.3*	0.208
COc1ccc(CN=Cc2c(O)[nH]c3ccccc23)cc1OC	2.1	0.413
O=C1/C(=C/c2ccccc2)Oc2c1ccc(O)c2CN1CCCC1	0.9	2.15
CNS(=O)(=O)c1cccc(C(=O)NCCCn2nc(C)cc2C)c1	1.8	x
CS(=O)(=O)Nc1cccc(C2=NN(C(=O)CCC(=O)O)C(c3cccc(F)c3)C2)c1 (centres undefined)	-0.1	2.26
CCC(C)(C)NS(=O)(=O)c1cc(-c2onc(C)c2C)ccc1C	1.9	x
Cc1ccc(NC(=O)/C(C#N)=N/Nc2ccc(C(=O)O)cc2)c(C)c1	3.9	x
NC(=O)CSc1nnnn1-c1cccnc1	1.6	0.134
CCN(CC)Cc1c(O)ccc2c1O/C(=C\c1ccccc1Cl)C2=O	1.5	-3*
SMILES	Ab BasE inh	LANA-nucl inh
CC(=O)NN1C(=O)c2cccc3c(N(C)C)ccc(c23)C1=O	31.6*	x
CCN(CC)c1ccc(/C=N/N(CCC#N)C2=NS(=O)(=O)c3ccccc32)cc1	10.7	-8.37*
O=C(O)C1CCN(C(=O)C2CC2)CC1	1.6	x
CN(c1ccc(OCC(=O)NCc2ccncc2)cc1)S(=O)(=O)c1cccs1	8.2	x
Cc1nnc(N2CCN(c3ccccc3)CC2)c2c1nnn2Cc1ccccc1	0.2	-0.367
CCOc1cc(/C=C/c2ccccc2OC)cc(=O)c2c(C)oc(C)c12	16.3	x
CCOc1cc2[nH]c(=O)n(CCC(=O)NCc3ccco3)c(=O)c2cc1OCC	1.0	-1.71
Cc1cc(N2CCCC2)ccc1/C=C/C1=CCN(C)CC1	-7.8	-4.13*
O=C(/C=C/c1ccc(O)c(O)c1)O[C@@H]1C[C@](O)(C(=O)O)C[C@@H](O)[C@H]1O	32.4*!	0.071
CN(C)c1ccc2c(c1)S(=O)(=O)c1cc(N(C)C)ccc1C2=O	33.0	-3.99*
O=C(Nc1cccnc1)/C(N=Nc1cccnc1)=C(\O)c1ccccc1	32.0*	x
c1cnc2c(c1)NC1(CCCCC1)N2	29.1	-3.64*
N#Cc1nc2c(S(=O)(=O)c3ccc(Cl)cc3)c(N)n(Nc3cccc(Cl)c3)c2nc1C#N	2.0	x
CCOC(=O)N1CCC(NCC(O)COc2ccccc2C(C)C)CC1 (centres undefined)	0.7	x
C=C1Cn2c(nnc2-c2sc3ccccc3c2Cl)S1	-2.5	-0.254
COc1ccc(-c2cc(-c3ccco3)nn2-c2nc(-c3ccc(Cl)cc3)cs2)cc1	-1.3	x
CCC(C)NC(=O)Cn1ncc2c1-c1ccccc1OC2 (centres undefined)	-1.5	-1.7
Cn1c(SCc2ccccc2Cl)nnc1-c1oc2nc(-c3ccccc3)cc(-c3ccco3)c2c1N	-6.5	-0.258
COC(=O)C1=CNC=C(C(=O)OC)C1c1ccccc1C	28.5*	-0.573
Cc1ccccc1NC(=O)NC(C)(C)CC(C)(C)C	0.8	-0.0685
COC(=O)c1ccc([C@@H]2Nc3c(C)cccc3[C@@H]3C=CC[C@@H]32)cc1	-1.1	x
Cc1cc(C)nc(Nc2n[nH]c(COc3ccc4ccccc4c3)n2)n1	-1.0	0.259
COc1ccc(CN(C)c2nc(C(F)(F)F)nc3ccccc23)c(OC)c1	0.4	x
O=C(CSCc1ccccc1)Nc1cc(=O)[nH]c(=O)[nH]1	0.9	-0.529
COc1ccccc1C1C=C(c2cccnc2)Nc2nc3ccccc3n21 (centres undefined)	28.8	-4.8*
SMILES	Ab BasE inh	LANA-nucl inh
CCCCNC(=O)NC1C2CC3CC(C2)CC1C3 (centres undefined)	26.4*	0.799
CC(C)[C@H](N)c1nnc(SCc2cccc(F)c2)o1	-0.6	0.347
O=C(CN1CCN(C2c3ccccc3-c3ccccc32)CC1)c1ccc2c(c1)OCO2	0.8	0.0085
COc1ccccc1N1CCN(C2Sc3ccccc3NC2=O)CC1 (centres undefined)	-0.2	x
S=C(NCc1ccco1)NCc1cccs1	1.5	x
CN(C)C1=NC(C(F)(F)F)(C(F)(F)F)N=C(c2cccnc2)O1	0.2	-0.226
O=C(N/N=C/c1ccc(O)c(O)c1O)c1ccc(CSc2nc3ccccc3o2)cc1	4.7	x
CN1c2ccccc2C(=O)C(=C2SCCCS2)S1(=O)=O	3.5	-1.51
Cc1cccc(C2=NC(C(F)(F)F)(C(F)(F)F)N=C(c3ccco3)O2)c1	-1.6	-0.829
O=C(Nc1ccc(N2CCOCC2)cc1)Nc1ccc2nc(-c3ccco3)c(-c3ccco3)nc2c1	3.3	-0.667
O=c1cc(-c2ccccc2)nc(SCCOc2ccc3c(c2)OCO3)[nH]1	1.8	-1.12
CCc1ccc(NC(=O)COC(=O)c2ccco2)cc1	0.1	x
N#CC(C(=O)Nc1ccc(Cl)c(Cl)c1)=C1Nc2ccccc2N1	0.5	0.554
CCCN1CC=C2C(C1)C(c1ccc(C(=O)OC)cc1)C(C#N)=C(N)C2(C#N)C#N (centres undefined)	14.3	-1.7
Oc1ccc(C2SCCS2)cc1	53.2*	x
COc1ccccc1-n1cnc2cc(NCc3ccncc3)ccc21	32.3*	0.494
CC(C)(C)OC(=O)/C(C#N)=C/c1cccs1	-0.5	0.183
O=C(Cc1ccccc1)OCc1nnc(-c2ccccc2)o1	-2.9	0.177
Cc1cccc2[nH]ncc12	24.7*	0.321

Screening results (PubChem BioAssay)
